# According to ChEMBL document CHEMBL1152517, “Isocombretastatins A: 1,1-diarylethenes as potent inhibitors of tubulin polymerization and cytotoxic compounds” (Bioorg Med Chem, 2009):
# Assays:
# [1] = Inhibition of calf brain tubulin polymerization after 20 mins by turbidimetric method; parameters: species or system Bos taurus
# In short: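 Microtubule protein at 1.0 mg/mL in 0.1 M MES, 1 mM EGTA, 1 mM MgCl2, 1 mM β-ME, 1.5 mM GTP, pH 6.7, with 4% DMSO. Preincubated with ligand 30 min at 20 °C, then 10 min on ice. Assembly started by shift from 4 to 37 °C and followed by turbidity at 450 nm. IC50 read graphically as 50% inhibition at 20 min. At least two independent experiments using different protein preparations.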
# HL-60 = test: Cytotoxicity against human HL60 cells after 72 hrs by XTT assay; assay type: functional, cell-based; details: HL-60, 72 h
# In short: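 Cells seeded per well (HeLa 1.5 × 10^3, HT-29 3 × 10^3, A-549 5 × 10^3, HL-60 3 × 10^3). Adherent lines attached for 24 h at 37 °C, 5% CO2. Compound exposure at various concentrations for 72 h. XTT/PMS reagent added, 4 h further incubation, formazan absorbance read at 490 nm (reference 655 nm). IC50 is concentration giving 50% proliferation inhibition. Mean of three independent experiments run in triplicate.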
# A549 = test: Cytotoxicity against human A549 cells after 72 hrs by XTT assay; assay type: functional, cell-based; details: A549, 72 h
# HT-29 = test: Cytotoxicity against human HT-29 cells after 72 hrs by XTT assay; assay type: functional, cell-based; details: HT-29, 72 h
# Bos taurus [2] = organism: Bos taurus; test: Inhibition of calf brain tubulin polymerization at 20 uM after 20 mins by turbidimetric method
# HeLa = test: Cytotoxicity against human HeLa cells after 72 hrs by XTT assay; assay type: functional, cell-based
# Bos taurus [3] = organism: Bos taurus; test: Inhibition of calf brain tubulin polymerization at 40 uM after 20 mins by turbidimetric method
# Bos taurus [4] = organism: Bos taurus; test: Inhibition of calf brain tubulin polymerization at 5 uM after 20 mins by turbidimetric method
SMILES,IC50 [1] [nM],inhibition (Bos taurus [2]) [%],inhibition (Bos taurus [3]) [%],inhibition (Bos taurus [4]) [%],IC50 (HL-60) [nM],IC50 (A549) [nM],IC50 (HT-29) [nM],IC50 (HeLa) [nM]
COc1ccc(C(=O)c2cc(OC)c(OC)c(OC)c2)cc1O [PHENSTATIN],2500,94,,,31,290,1800,
C=C(c1ccc2ccccc2c1)c1ccc(OC)c(OC)c1OC,,11,,,,,> 10000,200
COc1ccc(/C=C\c2cc(OC)c(OC)c(OC)c2)cc1O [COMBRETASTATIN A4],3000,,,,2,,,
COc1cc(C(O)c2ccc3ccccc3c2)cc(OC)c1OC (stereo not drawn),,,0,,,,,
COc1ccc(C(=O)c2cc(OC)c(OC)c(OC)c2)cc1N,1500,,,81,30,57,32,30
COc1ccc(C(=O)c2cc(OC)c(OC)c(OC)c2)cc1,,20,,,270,3100,290,37
COc1ccc(C(=O)c2cc(OC)c(OC)c(OC)c2)cc1[N+](=O)[O-],,12,,,1800,> 10000,2900,2500
C=C(c1cc(OC)c(OC)c(OC)c1)c1ccc2ccccc2c1,15000,82,,,910,360,250,300
CCn1ccc2cc(C(O)c3cc(OC)c(OC)c(OC)c3)ccc21 (stereo not drawn),,41,,,< 1000,> 10000,> 10000,< 1000
COc1cc(C(=O)c2ccc3ccccc3c2)cc(OC)c1OC,1100,,100,,,,,44
COc1cccc2c1C(=O)c1c(O)c3c(c(O)c1C2=O)C[C@@](O)(C(=O)CO)C[C@@H]3O[C@H]1C[C@H](N)[C@H](O)[C@H](C)O1 [DOXORUBICIN],,,,,27,290,240,190
COc1cc(C(O)c2ccc3c(ccn3C)c2)cc(OC)c1OC (stereo not drawn),18000,86,,,,,,
COc1ccc(C(O)c2ccc3c(ccn3C)c2)c(OC)c1OC (stereo not drawn),,9,,,,> 10000,,2500
C=C(c1ccc(OC)c(O)c1)c1ccc(OC)c(OC)c1OC,12200,86,,,240,220,310,35
C=C(c1ccc(OC)cc1)c1ccc(OC)c(OC)c1OC,,16,,,480,> 10000,3200,300
COc1ccc(C(O)c2ccc3ccccc3c2)c(OC)c1OC (stereo not drawn),,0,,,,> 10000,> 10000,> 10000
C=C(c1ccc(OC)c(N)c1)c1ccc(OC)c(OC)c1OC,,32,,,230,2700,330,60
C=C(c1ccc(OC)c([N+](=O)[O-])c1)c1ccc(OC)c(OC)c1OC,,12,,,2600,> 10000,2900,32

# Now from value to compound, other results behind:
IC50 [1] [nM],inhibition (Bos taurus [2]) [%],inhibition (Bos taurus [3]) [%],inhibition (Bos taurus [4]) [%],SMILES,IC50 (HL-60) [nM],IC50 (A549) [nM],IC50 (HT-29) [nM],IC50 (HeLa) [nM]
5700,95,,,CCn1ccc2cc(C(=O)c3cc(OC)c(OC)c(OC)c3)ccc21,,,34,
6000,83,,,C=C(c1cc(OC)c(OC)c(OC)c1)c1ccc2c(ccn2CC)c1,,,35,17
,4,,,COc1ccc(C(=O)c2ccc3ccccc3c2)c(OC)c1OC,3300,> 10000,> 10000,
,40,,,COc1ccc(C(=O)c2ccc3c(ccn3C)c2)c(OC)c1OC,,500,30,30
,34,,,C=C(c1ccc2c(ccn2CC)c1)c1ccc(OC)c(OC)c1OC,,> 10000,> 1000,> 1000
7900,,98,,COc1cc(C(=O)c2ccc3c(ccn3C)c2)cc(OC)c1OC,,,,35
,0,,,CCn1ccc2cc(C(O)c3ccc(OC)c(OC)c3OC)ccc21 (stereo not drawn),> 10000,> 10000,> 10000,< 1000
,7,,,COc1ccc(C(=O)c2ccc(OC)c(OC)c2OC)cc1,2000,> 10000,3100,1800
5600,47,,,CCn1ccc2cc(C(=O)c3ccc(OC)c(OC)c3OC)ccc21,> 1000,> 10000,> 1000,450
